Consider 167 variants from the RNAGym collection of RNA variant scans (doi:10.1002/anie.201605470).

B1: Osa-1-4 twister ribozyme (parent)
chain: CCGCCUAACACUGCCAAUGCCGGUCCCAAGCCCGGAUAAAAGUGGAGGGGGCGG

In the data set the parent is B1. The data set is described as follows: self-cleavage, relative activity (ratio to wild type); higher = more cleavage; co-transcriptional. The method in brief:
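The 48 positions downstream of the cleavage site in a DNA template for a 54-nucleotide Oryza sativa twister ribozyme carried 97 % wild-type base and 1 % of each other base. After in vitro transcription (2 h, 37 °C) with co-transcriptional self-cleavage, the RNA was reverse-transcribed with a template-switching oligonucleotide, PCR-amplified and deep-sequenced. Relative activity is the fraction cleaved, judged by reads with or without upstream sequence and normalised to wild type.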
Take A28C C11U: the self-cleavage came to 0.91.
For the variant C27G U43C, the self-cleavage was determined as 0.06.
On to C27G U43G, for which the self-cleavage turned out to be 0.06.
C27G U43A: the self-cleavage amounted to 0.08.
A28C C25G: the self-cleavage was determined as 0.09.
Under A28C C25A stands 0.09; under A28C C25U, 0.91; under A28G G13A, 0.05.
The figure for A28G G13U is 0.01; for A28G G13C it is 0.03.
With A28C A40U, the self-cleavage turned out to be 0.55.
Under A28C A40G stands 0.68; under A28C A40C, 0.08.
Turning to A28C G30U, the self-cleavage was found to be 0.04.
As for A28C G30C, the self-cleavage came to 0.05.
Under A28C G30A stands 0.04; under A28C G35C, 0.4.
For the variant A28C G35A, the self-cleavage came out at 0.81.
As for A28C G35U, the self-cleavage was found to be 0.85.
A28C G23C: the self-cleavage was 0.05.
On to A28C G23A, for which the self-cleavage was found to be 0.2.
A28C G23U: the self-cleavage came out at 0.07.
For C27U G35A, the self-cleavage worked out at 0.31.
On to C27U G35C, for which the self-cleavage came out at 0.06.
Regarding C27U G35U, the self-cleavage was 0.19.
In the case of C27U G13C, the self-cleavage is 0.01.
Under C27U G13A stands 0.04; under C27U G13U, 0.01; under A28G G30A, 0.05.
For the variant A28G G30C, the self-cleavage came to 0.04.
Under A28G G30U stands 0.05; under C27U G19C, 0.04.
As to C27U G19U, the self-cleavage was found to be 0.05.
For the variant C27U G19A, the self-cleavage worked out at 0.08.
The figure for A28G G53U is 0.1.
As to A28G G53A, the self-cleavage came out at 0.14.
As to A28G G53C, the self-cleavage stood at 0.06.
A28C C9U: the self-cleavage amounted to 0.8.
Regarding A28C C9G, the self-cleavage is 0.67.
With A28C C9A, the self-cleavage was found to be 0.42.
Under C27U G42C stands 0.07.
On to C27U G42A, for which the self-cleavage turned out to be 0.08.
Under C27U G42U stands 0.03.
In the case of C27U G47U, the self-cleavage was found to be 0.11.
The figure for C27U G47A is 0.88; for C27U G47C it is 0.42; for A28G C21U it is 0.23.
Under A28G C21G stands 0.06; under A28G C21A, 0.07.
The figure for A28G C14G is 0.15; for A28G C14A it is 0.05.
Turning to A28G C14U, the self-cleavage stood at 0.11.
As for A28G G44C, the self-cleavage amounted to 0.12.
The figure for A28G G44A is 0.1; for A28G G44U it is 0.11; for C27U G45U it is 0.04.
As to C27U G45A, the self-cleavage was 0.05.
For C27U G45C, the self-cleavage was determined as 0.04.
With A28C U18A, the self-cleavage is 0.96.
For A28C U18C, the self-cleavage came to 0.72.
A28C U18G: the self-cleavage was determined as 1.01.
Under C27U G22U stands 0.06; under C27U G22C, 0.03; under C27U G22A, 0.12.
Take A28G C31G: the self-cleavage was 0.09.
As to A28G C31U, the self-cleavage worked out at 0.08.
As to A28G C31A, the self-cleavage amounted to 0.02.
The figure for A28C C21A is 0.53; for A28C C21U it is 1.
A28C C21G: the self-cleavage was 0.09.
Turning to A28C C26A, the self-cleavage stood at 0.05.
Take A28C C26G: the self-cleavage was 0.09.
Take A28C C26U: the self-cleavage stood at 0.78.
On to A28C G49A, for which the self-cleavage amounted to 0.16.
In the case of A28C G49C, the self-cleavage was determined as 0.07.
Consider A28C G49U, for which the self-cleavage came out at 0.13.
For the variant A28G A8C, the self-cleavage worked out at 0.05.
For A28G A8G, the self-cleavage is 0.19.
For A28G A8U, the self-cleavage came to 0.07.
In the case of A28C G51U, the self-cleavage is 0.28.
The figure for A28C G51C is 0.12.
Under A28C G51A stands 0.24.
For A28C U43A, the self-cleavage came out at 0.72.
The figure for A28C U43C is 0.33; for A28C U43G it is 0.32; for A28C G47A it is 0.2.
Turning to A28C G47C, the self-cleavage amounted to 0.08.
On to A28C G47U, for which the self-cleavage came out at 0.19.
On to A28G C27A, for which the self-cleavage worked out at 0.06.
Regarding A28G C27G, the self-cleavage was 0.1.
The figure for A28G C27U is 0.07; for A28G A40C it is 0.05; for A28G A40G it is 0.14.
For A28G A40U, the self-cleavage was 0.09.
With C27U C31G, the self-cleavage is 0.06.
On to C27U C31A, for which the self-cleavage was found to be 0.02.
As to C27U C31U, the self-cleavage was 0.07.
As for C27U U12C, the self-cleavage is 0.07.
On to C27U U12A, for which the self-cleavage turned out to be 0.1.
Take C27U U12G: the self-cleavage turned out to be 0.07.
The figure for A28C C14A is 0.09.
In the case of A28C C14U, the self-cleavage is 0.46.
A28C C14G: the self-cleavage worked out at 0.17.
On to A28C G45U, for which the self-cleavage stood at 0.08.
Regarding A28C G45A, the self-cleavage was 0.13.
The figure for A28C G45C is 0.03; for A28G G51A it is 0.11.
As to A28G G51U, the self-cleavage turned out to be 0.06.
Regarding A28G G51C, the self-cleavage is 0.06.
Under A28C A41G stands 0.82; under A28C A41U, 0.98.
Turning to A28C A41C, the self-cleavage was 0.91.
A28G C9A: the self-cleavage came to 0.04.
Take A28G C9G: the self-cleavage was 0.29.
For the variant A28G C9U, the self-cleavage was 0.11.
For the variant A28G C52G, the self-cleavage turned out to be 0.32.
A28G C52A: the self-cleavage worked out at 0.2.
Take A28G C52U: the self-cleavage came to 0.46.
Regarding A28G G35A, the self-cleavage was 0.21.
For A28G G35U, the self-cleavage was found to be 0.15.
As to A28G G35C, the self-cleavage was 0.09.
Turning to C27U G53C, the self-cleavage stood at 0.05.
The figure for C27U G53A is 0.12; for C27U G53U it is 0.08; for C27U G54C it is 0.12.
In the case of C27U G54A, the self-cleavage came out at 0.14.
Take C27U G54U: the self-cleavage was 0.31.
In the case of C27U G34C, the self-cleavage was 0.08.
The figure for C27U G34U is 0.15.
As for C27U G34A, the self-cleavage turned out to be 0.18.
For C27U C32A, the self-cleavage was 0.04.
For the variant C27U C32G, the self-cleavage turned out to be 0.05.
Consider C27U C32U, for which the self-cleavage stood at 0.06.
Turning to A28C G22U, the self-cleavage amounted to 0.4.
For A28C G22A, the self-cleavage was 0.68.
Under A28C G22C stands 0.08; under A28C G42C, 0.12; under A28C G42U, 0.08.
As for A28C G42A, the self-cleavage was 0.43.
The figure for A28C U24C is 0.18; for A28C U24A it is 0.14.
A28C U24G: the self-cleavage was found to be 0.05.
As for A28C C31G, the self-cleavage turned out to be 0.09.
Under A28C C31A stands 0.04.
Take A28C C31U: the self-cleavage is 0.84.
As for A28G C20U, the self-cleavage was 0.31.
Under A28G C20G stands 0.08.
The figure for A28G C20A is 0.37; for A28G G42U it is 0.04; for A28G G42A it is 0.1.
As for A28G G42C, the self-cleavage stood at 0.07.
As to A28C G13U, the self-cleavage stood at 0.03.
Under A28C G13C stands 0.02; under A28C G13A, 0.11.
For C27G U37G, the self-cleavage was 0.16.
As for C27U G50C, the self-cleavage stood at 0.09.
On to C27U G50A, for which the self-cleavage was 0.18.
For C27U G50U, the self-cleavage was 0.12.
As to A28G A39C, the self-cleavage amounted to 0.11.
Consider A28G A39U, for which the self-cleavage was 0.16.
A28G A39G: the self-cleavage worked out at 0.17.
Consider A28G A41C, for which the self-cleavage is 0.13.
As for A28G A41U, the self-cleavage came out at 0.23.
On to A28G A41G, for which the self-cleavage turned out to be 0.14.
Consider A28G A46U, for which the self-cleavage was determined as 0.05.
As to A28G A46G, the self-cleavage was 0.5.
For the variant A28G A46C, the self-cleavage turned out to be 0.04.
